Converted amounts (≈) assume the structure as drawn.
Legend:
Streptococcus pyogenes = test: Tested for minimum inhibitory concentration against Streptococcus pyogenes G-36; format: functional
Summary of the method: (§1)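 Twofold broth microdilution in Mueller-Hinton broth, inoculum approximately 10^6 cfu/mL. Plates incubated 18 h at 37 °C. MIC taken as the lowest concentration preventing visible bacterial growth.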

Proteus vulgaris = test: Tested for minimum inhibitory concentration against Proteus vulgaris 08601; format: functional; summary of the method: as §1
Enterococcus faecalis = test: Tested for minimum inhibitory concentration against Enterococcus faecalis ATCC 19433; format: functional; summary of the method: as §1
Escherichia coli [1] = test: Tested for minimum inhibitory concentration against Escherichia coli NIHJ; format: functional; summary of the method: as §1
Staphylococcus aureus [2] = test: Tested for minimum inhibitory concentration against Staphylococcus aureus Smith; format: functional; summary of the method: as §1
Staphylococcus aureus [3] = test: Tested for minimum inhibitory concentration against Staphylococcus aureus 209P; format: functional; summary of the method: as §1
Klebsiella pneumoniae = test: Tested for minimum inhibitory concentration against Klebsiella pneumoniae; format: functional; summary of the method: as §1
Escherichia coli [4] = test: Tested for minimum inhibitory concentration against Escherichia coli KL-16; format: functional; summary of the method: as §1
Enterobacter cloacae [5] = test: (§2) Tested for minimum inhibitory concentration against Enterobacter cloacae 03400; format: functional
[6] = test system: Staphylococcus epidermidis; test: Tested for minimum inhibitory concentration against Staphylococcus epidermidis 56556; format: functional; summary of the method: as §1
[7] = Partition coefficient of the compound; format: ADME; conditions: CHCl3-0.1 M phosphate buffer (pH 7.4)
Summary of the method: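 Shake-flask distribution between CHCl3 and 0.1 M sodium phosphate buffer pH 7.4, each phase presaturated with the other. About 1–2 mg sample dissolved in the aqueous phase and its UV maximum absorbance recorded. Equal 10 mL volumes shaken 30 min at room temperature, then left 1 h to separate. Aqueous-layer UV maximum re-read. P' calculated as a ratio of the absorbance readings.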

Pseudomonas aeruginosa = test: Tested for minimum inhibitory concentration against Pseudomonas aeruginosa 32121; format: functional; summary of the method: as §1
Enterobacter cloacae [8] = test: as §2; format: functional; summary of the method: as §1; remark: listed apart in the source
[9] = biological target: DNA gyrase (Escherichia coli) (UniProt P0AES6+P0AES4); test: Dose required to inhibit DNA gyrase in Escherichia coli; format: protein-complex assay
[10] = Proteus vulgaris, read-out: MIC
[11] = Escherichia coli, read-out: MIC
[12] = Pseudomonas aeruginosa, read-out: MIC
[13] = Klebsiella pneumoniae, read-out: MIC
[14] = Staphylococcus aureus, read-out: MIC
[15] = Enterococcus faecalis, ATCC 19433, read-out: MIC
[16] = Staphylococcus epidermidis, read-out: MIC

Compound | MIC (Streptococcus pyogenes) | MIC (Proteus vulgaris; [10]) | MIC (Enterococcus faecalis) | MIC (Staphylococcus aureus [2]) | MIC (Staphylococcus aureus [3]) | MIC (Klebsiella pneumoniae) | MIC [6] | MIC (Pseudomonas aeruginosa) | other results
CN1CCN(c2cc3c(cc2F)c(=O)c(C(=O)O)cn3C2CC2F)CC1 (stereo in doubt; 26) | 1.56 µg/mL (≈ 4.29 µM) | ≤ 0.05 µg/mL | 0.78 µg/mL (≈ 2.15 µM) | <=0.05 ug ml-1 | 0.1 µg/mL (≈ 0.275 µM) | <=0.05 ug ml-1 | 0.1 µg/mL (≈ 0.275 µM) | – | MIC (Escherichia coli [1]): ≤ 0.05 µg/mL; MIC (Escherichia coli [4]; [11]): 0.05 µg/mL (≈ 0.138 µM); MIC (Enterobacter cloacae [5]): ≤ 0.05 µg/mL; P' [7]: 7; MIC (Pseudomonas aeruginosa; [12]): 0.2 µg/mL (≈ 0.55 µM)
C[C@H]1CN(c2c(F)cc3c(=O)c(C(=O)O)cn(C4CC4F)c3c2F)CCN1 (stereo in doubt; 33) | 50 µg/mL (≈ 131 µM) | ≤ 0.05 µg/mL | 12.5 µg/mL (≈ 32.8 µM) | 0.78 µg/mL (≈ 2.05 µM) | 1.56 µg/mL (≈ 4.09 µM) | – | 3.13 µg/mL (≈ 8.21 µM) | 0.39 µg/mL (≈ 1.02 µM) | MIC (Enterobacter cloacae [8]): ≤ 0.05 µg/mL; MIC (Escherichia coli [1]; [11]): ≤ 0.05 µg/mL; MIC (Klebsiella pneumoniae; [13]): 0.1 µg/mL (≈ 0.262 µM)
O=C(O)c1cn(C2CC2)c2cc(N3CCNCC3)c(F)cc2c1=O [CIPROFLOXACIN] | – | ≤ 0.05 µg/mL | – | – | – | – | – | – | MIC (Enterococcus faecalis; [15]): 0.78 µg/mL (≈ 2.35 µM); MIC (Escherichia coli [1]): ≤ 0.05 µg/mL; MIC (Staphylococcus aureus [2]; [14]): ≤ 0.05 µg/mL; MIC (Staphylococcus aureus [3]; [14]): 0.1 µg/mL (≈ 0.302 µM); MIC (Klebsiella pneumoniae; [13]): ≤ 0.05 µg/mL; MIC (Escherichia coli [4]; [11]): 0.025 µg/mL (≈ 0.0754 µM); MIC [6, 16]: 0.2 µg/mL (≈ 0.604 µM); MIC (Pseudomonas aeruginosa; [12]): ≤ 0.05 µg/mL; ID50 [9]: 0.13 µg/mL (≈ 0.392 µM)
O=C(O)c1cn(C2CC2F)c2c(F)c(N3CCNCC3)c(F)cc2c1=O (stereo in doubt; 29) | 50 µg/mL (≈ 136 µM) | ≤ 0.05 µg/mL | 25 µg/mL (≈ 68.1 µM) | 0.78 µg/mL (≈ 2.12 µM) | 1.56 µg/mL (≈ 4.25 µM) | 0.2 µg/mL (≈ 0.544 µM) | 3.13 µg/mL (≈ 8.52 µM) | 0.39 µg/mL (≈ 1.06 µM) | MIC (Enterobacter cloacae [8]): ≤ 0.05 µg/mL; MIC (Escherichia coli [1]; [11]): 0.1 µg/mL (≈ 0.272 µM)
O=C(O)c1cn(C2CC2F)c2cc(N3CCNCC3)c(F)cc2c1=O (stereo in doubt; 25) | 50 µg/mL (≈ 143 µM) | – | 12.5 µg/mL (≈ 35.8 µM) | 0.39 µg/mL (≈ 1.12 µM) | 0.78 µg/mL (≈ 2.23 µM) | 0.1 µg/mL (≈ 0.286 µM) | 0.78 µg/mL (≈ 2.23 µM) | 0.1 µg/mL (≈ 0.286 µM) | –
CN1CCN(c2cc3c(cc2F)c(=O)c(C(=O)O)cn3C2CC2F)CC1 (stereo in doubt; 27) | 50 µg/mL (≈ 138 µM) | – | 12.5 µg/mL (≈ 34.4 µM) | 0.39 µg/mL (≈ 1.07 µM) | 0.78 µg/mL (≈ 2.15 µM) | 0.2 µg/mL (≈ 0.55 µM) | 0.78 µg/mL (≈ 2.15 µM) | 0.39 µg/mL (≈ 1.07 µM) | MIC (Proteus vulgaris): 0.1 µg/mL (≈ 0.275 µM); MIC (Escherichia coli [4]): 0.1 µg/mL (≈ 0.275 µM)

Now from value to compound, other results behind:

MIC (Streptococcus pyogenes) | MIC (Proteus vulgaris; [10]) | MIC (Enterococcus faecalis) | MIC (Staphylococcus aureus [2]) | MIC (Staphylococcus aureus [3]) | MIC (Klebsiella pneumoniae) | MIC [6] | MIC (Pseudomonas aeruginosa) | Compound | other results
50 µg/mL (≈ 131 µM) | – | 12.5 µg/mL (≈ 32.8 µM) | – | 1.56 µg/mL (≈ 4.09 µM) | 0.2 µg/mL (≈ 0.524 µM) | 3.13 µg/mL (≈ 8.21 µM) | 0.78 µg/mL (≈ 2.05 µM) | C[C@@H]1CN(c2c(F)cc3c(=O)c(C(=O)O)cn(C4CC4F)c3c2F)CCN1 (stereo in doubt; 35) | MIC (Proteus vulgaris): 0.2 µg/mL (≈ 0.524 µM); MIC (Staphylococcus aureus [2]; [14]): 0.78 µg/mL (≈ 2.05 µM)
– | ≤ 0.05 µg/mL | – | – | – | – | – | – | CN1CCN(c2cc3c(cc2F)c(=O)c(C(=O)O)cn3[C@@H]2C[C@@H]2F)CC1 (stereo in doubt; 39) | MIC (Streptococcus pyogenes; Streptococcus pyogenes, read-out: MIC): 1.56 µg/mL (≈ 4.29 µM); MIC (Enterococcus faecalis; [15]): 0.78 µg/mL (≈ 2.15 µM); MIC (Escherichia coli [1]): ≤ 0.05 µg/mL; MIC (Staphylococcus aureus [2]; [14]): ≤ 0.05 µg/mL; MIC (Staphylococcus aureus [3]; [14]): 0.1 µg/mL (≈ 0.275 µM); MIC (Klebsiella pneumoniae; [13]): 0.1 µg/mL (≈ 0.275 µM); MIC (Escherichia coli [4]; [11]): 0.05 µg/mL (≈ 0.138 µM); MIC (Enterobacter cloacae [5]): ≤ 0.05 µg/mL; MIC [6, 16]: 0.2 µg/mL (≈ 0.55 µM); P' [7]: 7; MIC (Pseudomonas aeruginosa; [12]): 0.2 µg/mL (≈ 0.55 µM)
6.25 µg/mL (≈ 17.2 µM) | – | 1.56 µg/mL (≈ 4.28 µM) | 0.2 µg/mL (≈ 0.549 µM) | 0.39 µg/mL (≈ 1.07 µM) | 0.2 µg/mL (≈ 0.549 µM) | 0.39 µg/mL (≈ 1.07 µM) | 0.2 µg/mL (≈ 0.549 µM) | CN1CCN(c2nc3c(cc2F)c(=O)c(C(=O)O)cn3C2CC2F)CC1 (stereo in doubt; 36) | MIC (Proteus vulgaris): 0.2 µg/mL (≈ 0.549 µM)
– | – | – | – | – | <=0.05 ug ml-1 | 0.2 µg/mL (≈ 0.55 µM) | 0.1 µg/mL (≈ 0.275 µM) | CN1CCN(c2cc3c(cc2F)c(=O)c(C(=O)O)cn3[C@@H]2C[C@@H]2F)CC1 (stereo in doubt; 38) | MIC (Escherichia coli [4]): 0.025 µg/mL (≈ 0.0688 µM); P' [7]: 7.3
1.56 µg/mL (≈ 4.09 µM) | – | 0.78 µg/mL (≈ 2.05 µM) | <=0.05 ug ml-1 | 0.1 µg/mL (≈ 0.262 µM) | <=0.05 ug ml-1 | 0.2 µg/mL (≈ 0.524 µM) | 0.1 µg/mL (≈ 0.262 µM) | C[C@H]1CN(c2c(F)cc3c(=O)c(C(=O)O)cn(C4CC4F)c3c2F)CCN1 (stereo in doubt; 32) | –
